Laboratory results taken from ChEMBL document CHEMBL2062492 (ACS Med Chem Lett, 2012).
Calls of active or inactive are those of the source. The rule behind the calls is not given here.

Legend:
MCF7 [1] = experiment: Growth inhibition of human MCF7 cells at 10^-6 M after 5 days relative to control; assay type: functional; conditions: MCF7, 120 h, read-out: GI
Summary of the method: (§1)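 Cell survival assay on ER+ MCF-7 or T47D cells treated at fixed concentrations of 10–7 M and 10–6 M. 4-OHT-treated cells served as positive control. Growth inhibition is expressed as percent relative to survival.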

T47D [2] = experiment: Metabolic stability in human T47D cells assessed as compound remaining by LC-MS/MS analysis; assay type: ADME, cell-based
Summary of the method: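 Culture medium from MCF-7 or T47D cells incubated with prodrug was analysed for both intact prodrug and released 4-OHT. Results are reported as relative chromatographic peak areas (% of total for prodrug versus 4-OHT).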

MCF7 [3] = experiment: Drug uptake in human MCF7 cells at 10^-6 M after 6 days by HPLC-MS/MS analysis; assay type: ADME, cell-based; conditions: mcf7, 144 h, 1 µM
Summary of the method: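 Uptake is estimated indirectly. Drug remaining in the culture medium was measured after 6 days of incubation with MCF-7 cells.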

T47D [4] = experiment: Growth inhibition of human T47D cells at 10^-6 M after 5 days relative to control; assay type: functional; conditions: 120 h, read-out: GI; summary of the method: as §1
[5] = Half life of the compound in human MCF7 cells at 10^-6 M by HPLC-MS/MS analysis; assay type: ADME, cell-based
MCF7 [6] = experiment: Metabolic stability in human MCF7 cells assessed as compound remaining by LC-MS/MS analysis; assay type: ADME, cell-based
MCF7 [7] = experiment: Growth inhibition of human MCF7 cells at 10^-7 M after 5 days relative to control; assay type: functional; conditions: MCF7, 120 h, read-out: GI; summary of the method: as §1
T47D [8] = experiment: Cytotoxicity against human T47D cells after 5 days; assay type: functional, cell-based; conditions: 120 h
MDA-MB-231 = experiment: Cytotoxicity against human MDA-MB-231 cells assessed as cell survival at 10^-7 M relative to vehicle-treated control; assay type: functional; conditions: for viability at 0.1 µM: read-out: Survival
Summary of the method: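 MDA-MB-231 used as the ER-negative breast cancer line, tested at 10–7 M alongside MCF-7 cells. Read-out is survival ratio versus control.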

MCF7 [9] = experiment: Cytotoxicity against human MCF7 cells after 5 days; assay type: functional, cell-based; conditions: MCF7, 120 h
MCF7 [10] = experiment: Ratio of 4-hydroxytamoxifen IC50 to compound IC50 for human MCF7 cells; assay type: functional
MCF7 [11] = experiment: Ratio of tamoxifen IC50 to compound IC50 for human MCF7 cells; assay type: functional
T47D [12] = experiment: Growth inhibition of human T47D cells at 10^-7 M after 5 days relative to control; assay type: functional; conditions: 120 h, read-out: GI
Summary of the method: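 Cell survival assay in ER+ T47D breast cancer cells dependent on estrogen for growth. Compounds tested at 10–7 and 10–6 M, with 4-OHT as positive control. Read-out is % growth inhibition from survival relative to control.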

Compound | inhibition of growth at 1 µM (MCF7 [1]) [%] | Stability (T47D [2]) [%] | Drug uptake (MCF7 [3]) | inhibition of growth at 1 µM (T47D [4]) [%] | half-life at 1 µM [5] [h] | Stability (MCF7 [6]) [%] | inhibition of growth at 0.1 µM (MCF7 [7]) [%] | IC50 (T47D [8]) [nM] | Activity (MDA-MB-231) | IC50 (MCF7 [9]) [nM] | Ratio IC50 (MCF7 [10]) | Ratio IC50 (MCF7 [11]) | viability at 0.1 µM (MDA-MB-231) [%] | inhibition of growth at 0.1 µM (T47D [12]) [%]
CC/C(=C(/c1ccc(OCCN(C)C)cc1)c1ccc(B(O)O)cc1)c1ccccc1 | 75 | 20.9 | Active | 54 | 96 | 30.4 | 51 | 228 | inactive | 42 | – | – | – | –
CC/C(=C(/c1ccc(OCCN(C)C)cc1)c1ccc(B2OC(C)(C)C(C)(C)O2)cc1)c1ccccc1 | 63 | – | Active | 60 | 89 | – | 52 | 144 | inactive | 148 | 0.2 | – | – | –
CCC(=C(c1ccc(O)cc1)c1ccc(OCCN(C)C)cc1)c1ccccc1 | 63 | – | Active | – | – | – | 56 | 210 | – | 29.1 | – | 30 | > 95 | 51
CC/C(=C(\c1ccccc1)c1ccc(OCCN(C)C)cc1)c1ccccc1 [TAMOXIFEN] | 52 | – | – | – | – | – | 18 | – | – | – | – | – | > 95 | –
CC/C(=C(/c1ccc(OCCN(C)C)cc1)c1ccc([B-](F)(F)F)cc1)c1ccccc1.[K+] | 76 | – | Active | 50 | 84 | – | 59 | 260 | inactive | 6.26 | – | – | – | –
